For assay [1], the system named is HL-60. In words: Concentration which reduces by half the percentage of differentiated HL-60 cells induced by 1 x 10e-9 M Am80. The assay is classed as functional, cell-based. Conditions: Homo sapiens; call rule not given here. The method, boiled down: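 Antagonism in HL-60 cells cotreated with 1 × 10^-9 M Am80 for 4 days, with Am80 alone and test compound alone run in parallel. Cells were seeded at about 8 × 10⁴/mL in RPMI1640/5% FBS, and compounds came from 2 mM ethanol stocks (final ethanol <0.5%). NBT reduction (0.2% NBT, 200 ng/mL TPA, 20 min, 37 °C) was counted on ≥200 cells. IC50 is the concentration halving the % of differentiated cells. Run at least twice.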

In assay [2] the test system is HL-60. In words: Concentration which reduces by half the percentage of differentiated HL-60 cells; Inactive at 1 x 10e-6 M. The assay is classed as functional, cell-based, Homo sapiens.
Assay [3] deals with T1, Retinoic acid receptor beta (Homo sapiens, UniProt P10826).
T1 sequence (P10826 whole entry): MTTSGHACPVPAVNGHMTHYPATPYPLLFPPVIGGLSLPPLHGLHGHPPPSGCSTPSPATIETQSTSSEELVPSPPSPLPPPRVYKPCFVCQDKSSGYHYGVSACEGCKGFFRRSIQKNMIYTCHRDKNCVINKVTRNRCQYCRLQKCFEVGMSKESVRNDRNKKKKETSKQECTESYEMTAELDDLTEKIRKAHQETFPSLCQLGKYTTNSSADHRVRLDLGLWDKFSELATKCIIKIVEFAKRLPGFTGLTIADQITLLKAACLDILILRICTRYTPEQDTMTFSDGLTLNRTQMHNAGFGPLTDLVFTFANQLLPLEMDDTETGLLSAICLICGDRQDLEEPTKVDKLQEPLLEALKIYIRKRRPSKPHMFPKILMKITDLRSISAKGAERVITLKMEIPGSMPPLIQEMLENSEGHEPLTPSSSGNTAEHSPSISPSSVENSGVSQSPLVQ
In words: Synergistic activity towards retinoic acid receptor-beta. The method, boiled down:
(§1)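 Filter binding competition on the MBP-fused RARβ ligand-binding domain against 20 nM [³H]Am80. The IC50 for halving specific binding was converted to Ki via Ki = IC50/(1 + [L]/Kd).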

Assay [4] concerns the target T2, Retinoic acid receptor RXR-gamma (Homo sapiens, UniProt P48443).
T2 sequence (P48443 whole entry): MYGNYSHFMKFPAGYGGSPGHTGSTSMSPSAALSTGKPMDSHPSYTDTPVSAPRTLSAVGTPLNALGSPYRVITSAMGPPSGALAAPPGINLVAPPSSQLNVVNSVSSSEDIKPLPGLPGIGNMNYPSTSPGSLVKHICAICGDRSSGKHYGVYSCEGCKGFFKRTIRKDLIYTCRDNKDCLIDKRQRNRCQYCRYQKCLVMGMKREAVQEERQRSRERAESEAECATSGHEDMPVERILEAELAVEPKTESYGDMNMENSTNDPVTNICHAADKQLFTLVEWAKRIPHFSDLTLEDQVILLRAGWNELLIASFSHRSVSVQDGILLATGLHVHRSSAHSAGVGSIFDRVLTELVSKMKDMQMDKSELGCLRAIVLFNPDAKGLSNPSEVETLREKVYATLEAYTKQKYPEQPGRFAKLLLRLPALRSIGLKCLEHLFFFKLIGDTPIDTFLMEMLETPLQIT
In words: Synergistic activity towards retinoid X receptor-gamma.

The target in assay [5] is T3, Retinoic acid receptor RXR-beta (Homo sapiens, UniProt P28702).
T3 sequence (P28702 whole entry): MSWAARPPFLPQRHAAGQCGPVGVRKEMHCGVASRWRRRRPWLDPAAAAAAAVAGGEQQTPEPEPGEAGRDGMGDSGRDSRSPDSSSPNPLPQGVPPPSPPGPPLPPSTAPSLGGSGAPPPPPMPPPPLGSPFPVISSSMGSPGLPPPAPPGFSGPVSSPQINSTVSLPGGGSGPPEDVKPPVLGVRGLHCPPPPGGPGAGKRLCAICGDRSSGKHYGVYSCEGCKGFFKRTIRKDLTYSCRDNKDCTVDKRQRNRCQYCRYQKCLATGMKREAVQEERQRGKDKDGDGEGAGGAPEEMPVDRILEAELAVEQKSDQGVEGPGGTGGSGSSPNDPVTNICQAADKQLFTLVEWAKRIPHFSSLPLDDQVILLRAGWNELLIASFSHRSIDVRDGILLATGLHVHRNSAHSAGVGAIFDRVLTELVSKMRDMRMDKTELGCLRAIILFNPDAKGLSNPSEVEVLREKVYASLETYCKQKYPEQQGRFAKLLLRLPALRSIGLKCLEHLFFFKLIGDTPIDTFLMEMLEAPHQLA
In words: Synergistic activity towards retinoid X receptor-beta.

The target in assay [6] is T4, Retinoic acid receptor alpha (Homo sapiens, UniProt P10276).
T4 sequence (P10276 whole entry): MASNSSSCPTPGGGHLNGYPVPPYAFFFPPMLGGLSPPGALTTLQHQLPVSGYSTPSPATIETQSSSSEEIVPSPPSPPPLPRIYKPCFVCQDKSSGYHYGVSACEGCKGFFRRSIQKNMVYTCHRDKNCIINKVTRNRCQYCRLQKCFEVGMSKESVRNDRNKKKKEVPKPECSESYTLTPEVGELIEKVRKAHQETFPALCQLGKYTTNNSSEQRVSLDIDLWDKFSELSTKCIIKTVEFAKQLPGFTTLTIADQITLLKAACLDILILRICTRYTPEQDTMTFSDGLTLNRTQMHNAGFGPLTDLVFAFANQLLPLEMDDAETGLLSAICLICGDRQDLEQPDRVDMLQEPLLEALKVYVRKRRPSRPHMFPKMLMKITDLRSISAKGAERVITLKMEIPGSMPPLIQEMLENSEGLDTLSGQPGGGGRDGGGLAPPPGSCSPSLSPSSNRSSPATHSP
In words: Synergistic activity towards retinoic acid receptor-alpha. An outline of the steps: (§2)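 Competitive nitrocellulose filter binding to recombinant RARα ligand-binding domain fused to maltose-binding protein, using 8 nM [³H]Am80 as tracer. IC50 for displacement of specific binding was converted to Ki by Ki = IC50/(1 + [L]/Kd).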

The target in assay [7] is T5, Retinoic acid receptor RXR-alpha (Homo sapiens, UniProt P19793).
T5 sequence (P19793 whole entry): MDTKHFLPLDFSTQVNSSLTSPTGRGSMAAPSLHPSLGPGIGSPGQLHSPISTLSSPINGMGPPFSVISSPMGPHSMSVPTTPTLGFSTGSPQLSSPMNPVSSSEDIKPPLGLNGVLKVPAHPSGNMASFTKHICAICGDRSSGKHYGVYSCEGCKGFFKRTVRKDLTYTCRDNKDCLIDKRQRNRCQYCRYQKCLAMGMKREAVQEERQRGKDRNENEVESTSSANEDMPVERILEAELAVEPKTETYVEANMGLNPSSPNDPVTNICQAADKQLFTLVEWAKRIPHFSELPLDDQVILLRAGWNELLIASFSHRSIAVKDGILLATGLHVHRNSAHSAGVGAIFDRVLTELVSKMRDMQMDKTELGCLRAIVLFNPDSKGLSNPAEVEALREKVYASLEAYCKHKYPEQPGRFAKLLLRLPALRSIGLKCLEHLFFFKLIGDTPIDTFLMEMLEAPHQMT
In words: Synergistic activity towards retinoid X receptor-alpha.

Assay [8] concerns HL-60. In words: Concentration of a compound which induces HL-60 cell differentiation to the extent of 50%; inactive below 1.0E-6M test compound. The assay is classed as functional, cell-based, Homo sapiens.
For assay [9], the target named is T2, Retinoic acid receptor RXR-gamma. In words: Antagonistic activity towards retinoid X receptor-gamma. Format: functional.
Assay [10] addresses T6, Retinoic acid receptor gamma (Homo sapiens, UniProt P13631).
T6 sequence (P13631 whole entry): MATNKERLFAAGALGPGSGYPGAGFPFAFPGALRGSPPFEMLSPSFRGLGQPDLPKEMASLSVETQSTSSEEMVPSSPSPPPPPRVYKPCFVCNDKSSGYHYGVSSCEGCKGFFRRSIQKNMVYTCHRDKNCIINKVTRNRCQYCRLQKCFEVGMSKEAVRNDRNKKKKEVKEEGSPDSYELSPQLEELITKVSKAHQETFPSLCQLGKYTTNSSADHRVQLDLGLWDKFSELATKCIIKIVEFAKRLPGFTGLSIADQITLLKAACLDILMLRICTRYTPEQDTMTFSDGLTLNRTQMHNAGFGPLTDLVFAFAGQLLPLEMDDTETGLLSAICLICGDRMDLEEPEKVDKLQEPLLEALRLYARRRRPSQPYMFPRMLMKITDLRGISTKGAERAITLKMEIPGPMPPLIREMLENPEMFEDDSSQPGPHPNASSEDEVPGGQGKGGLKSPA
In words: Antagonistic activity towards retinoic acid receptor-gamma. Format: functional. The method, boiled down: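 Recombinant RARγ in a nitrocellulose filter competitive binding assay with 4 nM [³H]-9-cis-retinoic acid (diluted with cold ligand to 8 Ci/mmol). Ki = IC50/(1 + [L]/Kd).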

Assay [11] concerns the target T5, Retinoic acid receptor RXR-alpha. In words: Antagonistic activity towards retinoid X receptor-alpha. Format: functional.
The target of assay [12] is T1, Retinoic acid receptor beta. In words: Antagonistic activity towards retinoic acid receptor-beta. The assay is classed as functional. The method, boiled down:
as §1

Assay [13] deals with T3, Retinoic acid receptor RXR-beta. In words: Antagonistic activity towards retinoid X receptor-beta. The assay is classed as functional.
Assay [14] addresses T4, Retinoic acid receptor alpha. In words: Antagonistic activity towards retinoic acid receptor-alpha. Format: functional. An outline of the steps:
as §2

As for `CN1c2cc3c(cc2N=C(c2ccc(C(=O)O)cc2)c2c1ccc1ccccc21)C(C)(C)CCC3(C)C`, the midpoint of inhibition in the assay with HL-60 [1], the IC50, lay at 120 nM.
In the case of `CC(C)c1cc2c(cc1C(C)C)N(C)c1ccccc1C(c1ccc(C(=O)O)cc1)=N2`, the IC50 result in the assay with HL-60 [2] is on record as “Not Active”.
With `CC1(C)CCC(C)(C)c2cc3c(cc21)Cc1ccccc1N=C3c1ccc(C(=O)O)cc1`, the Ki was 810 nM in [3]; 1000 nM in [4]; 790 nM in assay [5]; 1600 nM in assay [6]; 1800 nM in assay [7].
With `CN1c2ccc(C(C)(C)C)cc2N=C(c2ccc(C(=O)O)cc2)c2ccccc21`, the IC50 with HL-60 [1] was more than 1000 nM.
On the same count and under the same terms, for `CN1c2cc3c(cc2N=C(c2ccc(C(=O)O)cc2)c2cc4c(cc21)C(C)(C)CCC4(C)C)C(C)(C)CCC3(C)C` the value was 830 nM.
As for `CC1(C)CCC(C)(C)c2cc3c(cc21)NC(=O)CN=C3c1ccc(C(=O)O)cc1`, the EC50 result in the assay on HL-60 [8] is “Not Active”.
As to `CN1c2cc3c(cc2N=C(c2ccc(C(=O)O)cc2)c2ccc4ccccc4c21)C(C)(C)CCC3(C)C`, the inhibitory constant (Ki) in assay [9] was 1500 nM; in [10], 490 nM; in assay [11] it was 3800 nM; in [12] it was 500 nM; in assay [13] it was 1700 nM; in [14], 1300 nM. The IC50 in the assay on HL-60 [1] came out at 36 nM.
`CN1c2ccccc2N=C(c2ccc(C(=O)O)cc2)c2cc3c(cc21)C(C)(C)CCC3(C)C`: the inhibition constant (Ki) is 680 nM in [3], 1000 nM in assay [4], 640 nM in assay [5] and 1900 nM in [7].
As for `CC1c2ccccc2N=C(c2ccc(C(=O)O)cc2)c2cc3c(cc21)C(C)(C)CCC3(C)C` (centres undefined), in [6], the inhibition constant Ki is 2000 nM.
Consider `CC1(C)CCC(C)(C)c2cc3c(cc21)Oc1ccccc1N=C3c1ccc(C(=O)O)cc1`, for which the inhibition constant (Ki) in [3] was found to be 320 nM; in [4], 2100 nM; in assay [5] it was 1200 nM; in [6], 980 nM; in [7], 3800 nM.
Consider `CN1c2ccccc2N=C(c2ccc(C(=O)O)cc2)c2cc(C(C)(C)C)ccc21`, for which, in the assay with HL-60 [8], the EC50 entry is recorded as “Not Active”.
Turning to `CCCCCCCN1c2cc3c(cc2N=C(c2ccc(C(=O)O)cc2)c2ccccc21)C(C)(C)CCC3(C)C`, in the assay on HL-60 [1], the IC50 was determined as 210 nM.
Take `CN1c2cc3c(cc2N=C(c2ccc(C(=O)O)cc2)c2ccc4cc5ccccc5cc4c21)C(C)(C)CCC3(C)C`: 320 nM corresponded to half-maximal inhibition in the assay on HL-60 [1] (IC50).
`CN1c2ccccc2N=C(c2ccc(C(=O)O)cc2)c2cc(-c3ccccc3)ccc21`: the EC50 entry in the assay on HL-60 [8] is reported as “Not Active”.
Take `CN1c2cc3c(cc2N=C(c2ccc(C(=O)O)cc2)c2c1c1ccccc1c1ccccc21)C(C)(C)CCC3(C)C`: half-maximal inhibition in the assay on HL-60 [1] (IC50) required 350 nM.
For the molecule `CC1(C)CCC(C)(C)c2cc3c(cc21)Sc1ccccc1N=C3c1ccc(C(=O)O)cc1`, the Ki is 320 nM in assay [3]; 620 nM in assay [4]; 400 nM in [5]; 900 nM in [6]; 900 nM in assay [7].
Take `CCCN1c2cc3c(cc2N=C(c2ccc(C(=O)O)cc2)c2ccccc21)C(C)(C)CCC3(C)C`: in the assay with HL-60 [1], half-maximal inhibition (IC50) required 130 nM.
`CN1c2ccccc2N=C(c2ccc(C(=O)O)cc2)c2ccccc21`: in the assay with HL-60 [8], the EC50 entry was “Not Active”.
As for `CN1c2ccccc2N=C(c2ccc(C(=O)O)cc2)c2cc(Br)ccc21`, in the assay on HL-60 [8], the EC50 entry was “Not Active”.
For the molecule `CN1c2cc3c(cc2N=C(c2ccc(C(=O)O)cc2)c2ccccc21)C(C)(C)CCC3(C)C`, the Ki in [12] is 220 nM; in assay [14], 1400 nM. The IC50 with HL-60 [1] stood at 150 nM.
As to `CN1c2ccc(C34CC5CC(CC(C5)C3)C4)cc2N=C(c2ccc(C(=O)O)cc2)c2ccccc21`, the IC50 result in the assay on HL-60 [2] is given as “Not Active”.
